Cl transport mod = modulators of human KCC2 chloride dependent transport. Q9H2X9. hit rate 2.2% among 190,000. KCC2 cells, thallium flux FluoZin-2 fluorescence. B-score of Tl+ flux slope (higher = more flux/activation; lower = inhibition) at 10 µM;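 active = thallium flux slope and its plate-corrected score both differing from the plate sample mean at a set confidence after two filtering rounds, in either direction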;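 also: slope of fluorescence scaled to starting intensity during 10 to 20 s after thallium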
L major viab = Leishmania major promastigote growth inhibition. Leishmania major promastigotes, resazurin fluorescence viability. inhibition, % at 10 µM. hit rate 9% among 200,000. AID 1063; in the data active = inhibition above about 50%;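 also: promastigotes grown with compound for 44 hours at 28 °C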
Diaphorase inh = inhibits diaphorase or chemically oxidizes, flagging diaphorase assay artifacts; diaphorase resazurin-to-resorufin fluorescence, NADH, 16 min; bacterial (C. kluyveri) enzyme, not human; inhibition, % at 20 µM; hit rate 0.69% among 190,000;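 active = primary screen inhibition at 20 µM above a set limit, cut at about 50% in these data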;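 also: plate controls were DMSO with full reaction for no effect and wells lacking NADH for full effect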
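Assay system – diaphorase enzyme from Clostridium kluyveri · Amount – diaphorase 0.14 U/mL (working solution) · Times – reaction incubation of 16 min at room temperature · Controls – No-NADH positive control and DMSO neutral control · Signal – resorufin fluorescence 544/590 nm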
Diaph act CS = diaphorase activation or chemical reduction counter-screen. Diaphorase/resazurin coupled assay, resorufin fluorescence, 16 min; stronger effect = higher value; 1 = vehicle wells, 0 = NADH-free wells. AID 1229. activation factor at 20 µM. hit rate 0.005% among 190,000;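 active = diaphorase activity raised at least twofold by the compound at 20 µM; inactive = activation factor below 2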
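Material: Purified diaphorase enzyme from Clostridium kluyveri | Buffer or medium: 50 mM HEPES pH 7.4 with 4.542 mM MgCl2, 0.005% Tween 20 | Times: 16 min enzyme reaction, ambient temperature | Signal: Red resorufin fluorescence at 544/590 nm excitation/emission | Measure: Increased resorufin signal from activators or reducing compounds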
ROMK primary = modulates human ROMK potassium channel activity | B-score at 10 µM | Tet-inducible ROMK, thallium flux fluorescence; actives lie on both sides | hit rate 2% among 130,000 | P48048;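 active = signal ratio slope over the read window, or its plate-corrected B-score, at least 3 SD from the plate mean, either direction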;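 also: B-score of the F/F0 ratio slope over 7 to 12 s after thallium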
WT yeast gro inh = growth inhibition of WT yeast, mitochondrial fusion screen; hit rate 2.1% among 190,000; inhibition, % at 10 µM; AID 1362; mitochondrial fusion phenotypic screen, WT strain; in the data active = inhibition above about 58%; tested in S. cerevisiae
The depositor's hits bear a star. The list is not random: actives were taken first. Their share in the collection is about 12%.

How did CCN(c1cccc(C)c1)S(=O)(=O)c1ccc2c3c(cccc13)C(=O)N2 do in these assays?
Cl transport mod: -0.000893; L major viab: 98.9*; Diaphorase inh: 28.4; Diaph act CS: 0.7; ROMK primary: -1.67; WT yeast gro inh: -7.8

Results for COc1cc(CNCCO)cc(Cl)c1OCc1ccc(Cl)cc1Cl ?
Cl transport mod: 0.917; L major viab: 100.3*; Diaphorase inh: -10.3; Diaph act CS: 1.1; ROMK primary: -0.55; WT yeast gro inh: 85.4

What do the screens show for `Cc1ccccc1Nc1nc(N)nc(COC(=O)/C=C/c2ccco2)n1`?
Cl transport mod: -2.28; L major viab: 11.0; Diaphorase inh: 3.7; Diaph act CS: 1; ROMK primary: -0.424; WT yeast gro inh: -40.0

What do the screens show for `COc1cc(/C=N/NC(=O)CCc2c(C)n[nH]c2C)cc(OC)c1OC`?
L major viab: -1.6; Diaphorase inh: 9.6; Diaph act CS: 0.9; ROMK primary: 0.569; WT yeast gro inh: -21.6

What do the screens show for `Cc1ccc(-c2nnc(NC3CCCCC3)c3ccccc23)cc1S(=O)(=O)N1CCN(C)CC1`?
L major viab: 96.4*; Diaphorase inh: 19.8; Diaph act CS: 0.8; ROMK primary: 0.467; WT yeast gro inh: 13.3

What do the screens show for `COc1c(Cl)cc(C(=O)NN)cc1Cl`?
Cl transport mod: -0.675; L major viab: -0.8; Diaphorase inh: -15.2; Diaph act CS: 1.2; ROMK primary: -0.671; WT yeast gro inh: 4.6

Results for CCN(C1CCCCC1)S(=O)(=O)c1cc(C)ccc1OC ?
Cl transport mod: -0.4; L major viab: 0.1; Diaphorase inh: 11.9; Diaph act CS: 0.9; ROMK primary: -1.65; WT yeast gro inh: -0.9

What do the screens show for `Cc1ccc(S(=O)(=O)N2CCN(Cc3ccsc3)CC2)cc1`?
Cl transport mod: -0.821; L major viab: -0.1; Diaphorase inh: -0.2; Diaph act CS: 1; ROMK primary: 0.00445; WT yeast gro inh: -3.5

What do the screens show for `CCN(CC)S(=O)(=O)c1cc(-c2nn(C)c(=O)c3ccccc23)ccc1C`?
Cl transport mod: 0.163; L major viab: 87.1*; Diaphorase inh: 16.7; Diaph act CS: 0.8; WT yeast gro inh: 2.8

What do the screens show for `Cc1ccccc1CN(C)CC(=O)Nc1cccc(S(=O)(=O)N(C)c2ccccc2)c1`?
Cl transport mod: -1.13; L major viab: 71.0*; Diaphorase inh: 4.7; Diaph act CS: 1; ROMK primary: -1.62; WT yeast gro inh: 15.6

What do the screens show for `O=C(Nc1ccc(F)cc1)C1CCC(CNc2c(N3CCCCC3)c(=O)c2=O)CC1` (configuration not stated)?
Cl transport mod: 0.228; ROMK primary: 0.549

What do the screens show for `CCOC(=O)C1=C(N)n2c(s/c(=C\c3ccncc3)c2=O)=C(C(=O)OCC)C1c1ccncc1` (configuration not stated)?
L major viab: 51.5*; ROMK primary: 0.161; WT yeast gro inh: -12.0

Results for Cc1cccc(NC(=O)/C=C/c2ccc([N+](=O)[O-])s2)c1 ?
Cl transport mod: -0.231; L major viab: 99.9*; Diaphorase inh: 9.5; Diaph act CS: 0.9; ROMK primary: 0.323; WT yeast gro inh: -0.1

What do the screens show for `Cn1c(C(=O)N2CCc3ccccc3C2)cc2oc3ccccc3c21`?
Cl transport mod: -1.04; L major viab: -6.6; Diaphorase inh: 11.5; Diaph act CS: 0.9; ROMK primary: 0.975; WT yeast gro inh: 66.4*

What do the screens show for `O=C(N/N=C/c1cccc([N+](=O)[O-])c1)c1cccc(Br)c1`?
Cl transport mod: -0.714; L major viab: 1.4; Diaphorase inh: 4.9; Diaph act CS: 1; ROMK primary: 0.459; WT yeast gro inh: 3.1

What do the screens show for `O=C(Cn1cnc([N+](=O)[O-])n1)N/N=C/c1cccc2ccccc12`?
Cl transport mod: -1.7; L major viab: 90.7*; Diaphorase inh: 5.0; Diaph act CS: 0.9; WT yeast gro inh: -19.6

Results for O=C(N/N=C/c1cn(-c2cccs2)nc1-c1ccccc1)c1ccccc1Br ?
Cl transport mod: 0.26; L major viab: 13.0; Diaphorase inh: 22.7; Diaph act CS: 0.8; WT yeast gro inh: 11.6

Screens as filed in PubChem.
